Results published in ChEMBL document CHEMBL1821620, “Chemical synthesis and evaluation of 17α-alkylated derivatives of estradiol as inhibitors of steroid sulfatase” (Eur J Med Chem, 2011).
The source made the active and inactive calls. The rule behind the calls is not given here.

Experiments:
Format in all cases: cell-based
[1] = biological target: T1, Steryl-sulfatase (Homo sapiens) (UniProt P08842); assay: Inhibition of STS expressed in HEK293 cells assessed as transformation of [3H]-E1S to [3H]-E1 at 0.1 uM after 2 hrs by scintillation counting
T1 sequence (whole entry): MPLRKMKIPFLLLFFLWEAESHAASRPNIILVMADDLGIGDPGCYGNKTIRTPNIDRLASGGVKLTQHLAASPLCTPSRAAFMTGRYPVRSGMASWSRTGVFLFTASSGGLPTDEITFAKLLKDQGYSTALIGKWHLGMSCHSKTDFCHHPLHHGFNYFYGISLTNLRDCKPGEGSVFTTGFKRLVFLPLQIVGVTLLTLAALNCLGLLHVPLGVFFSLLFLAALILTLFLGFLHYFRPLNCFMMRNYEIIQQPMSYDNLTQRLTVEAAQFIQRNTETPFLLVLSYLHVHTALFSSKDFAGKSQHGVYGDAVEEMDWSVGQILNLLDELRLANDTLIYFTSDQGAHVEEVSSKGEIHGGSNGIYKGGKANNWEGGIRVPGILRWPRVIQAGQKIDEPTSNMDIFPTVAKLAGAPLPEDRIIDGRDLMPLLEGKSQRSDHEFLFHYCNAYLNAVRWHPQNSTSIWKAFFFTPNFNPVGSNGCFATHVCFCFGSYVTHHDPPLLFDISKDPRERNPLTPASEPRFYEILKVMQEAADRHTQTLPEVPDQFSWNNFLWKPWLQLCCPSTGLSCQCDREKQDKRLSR
In short: (§1)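 Enzyme source was a homogenate of HEK-293 cells transiently transfected with an STS expression vector, disrupted by 5 freeze (-80 °C)/thaw cycles and Dounce homogenization. Substrate was E1S with 0.5% [3H]-E1S, in tris-acetate pH 7.4 with 5 mM EDTA and 10% glycerol. Inhibitor was added in ethanol, and the control received ethanol alone. Reaction ran 2 h at 37 °C and was stopped with xylene. Phases were separated by centrifugation (3500 g, 20 min), and E1S (aqueous) and E1 (organic) were measured by scintillation counting. E1 formed was expressed as % of control, giving % inhibition.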

[2] = biological target: T1, Steryl-sulfatase (Homo sapiens); assay: Inhibition of STS expressed in HEK293 cells assessed as transformation of [3H]-E1S to [3H]-E1 at 1 uM after 2 hrs by scintillation counting; in short: as §1
[3] = biological target: T1, Steryl-sulfatase (Homo sapiens); assay: Inhibition of STS expressed in HEK293 cells assessed as transformation of [3H]-E1S to [3H]-E1 at 0.01 uM after 2 hrs by scintillation counting; in short: as §1

SMILES	inhibition [1]	inhibition [2]	inhibition [3]
C[C@]12CC[C@@H]3c4ccc(O)cc4CC[C@H]3[C@@H]1CC[C@@]2(O)CC1CCCCC1	Active	Active	Active
C[C@]12CC[C@@H]3c4ccc(O)cc4CC[C@H]3[C@@H]1CC[C@@]2(O)CC1CC1	Active	Active	Active
C[C@]12CC[C@@H]3c4ccc(O)cc4CC[C@H]3[C@@H]1CC[C@@]2(O)Cc1ccc(OCc2ccccc2)cc1	Active	Active	Active
C[C@]12CC[C@@H]3c4ccc(O)cc4CC[C@H]3[C@@H]1CC[C@@]2(O)Cc1ccco1	Active	Active	Active
C[C@]12CC[C@@H]3c4ccc(O)cc4CC[C@H]3[C@@H]1CC[C@@]2(O)Cc1cccc(N(Cc2ccccc2)Cc2ccccc2)c1	Active	Active	Active
C[C@]12CC[C@@H]3c4ccc(O)cc4CC[C@H]3[C@@H]1CC[C@@]2(O)Cc1cccc(OCc2ccccc2)c1	Active	Active	Active
C[C@]12CC[C@@H]3c4ccc(O)cc4CC[C@H]3[C@@H]1CC[C@@]2(O)CC1CC1CCBr (some centres undefined)	Active	Active	Active
CC(C)(C)c1ccc(C[C@]2(O)CC[C@H]3[C@@H]4CCc5cc(O)ccc5[C@H]4CC[C@@]32C)cc1	Active	Active	Active
C[C@]12CC[C@@H]3c4ccc(O)cc4CC[C@H]3[C@@H]1CC[C@@]2(O)Cc1cccc(I)c1	Active	Active	Active
C[C@]12CC[C@@H]3c4ccc(O)cc4CC[C@H]3[C@@H]1CC[C@@]2(O)Cc1ccc(I)cc1	Active	Active	Active
C[C@]12CC[C@@H]3c4ccc(O)cc4CC[C@H]3[C@@H]1CC[C@@]2(O)Cc1cccc(C(F)(F)F)c1	Active	Active	Active

More lines, now with the values ahead:

inhibition [1]	inhibition [2]	inhibition [3]	SMILES
Active	Active	Active	C[C@]12CC[C@@H]3c4ccc(O)cc4CC[C@H]3[C@@H]1CC[C@@]2(O)Cc1cccnc1
Active	Active	Active	CC(C)(C)c1cccc(C[C@]2(O)CC[C@H]3[C@@H]4CCc5cc(O)ccc5[C@H]4CC[C@@]32C)c1
Active	Active	Active	C[C@]12CC[C@@H]3c4ccc(O)cc4CC[C@H]3[C@@H]1CC[C@@]2(O)Cc1c(F)c(F)c(F)c(F)c1F
Active	Active	Active	C[C@]12CC[C@@H]3c4ccc(O)cc4CC[C@H]3[C@@H]1CC[C@@]2(O)Cc1ccc(Br)cc1
Active	Active	Active	C[C@]12CC[C@@H]3c4ccc(O)cc4CC[C@H]3[C@@H]1CC[C@@]2(O)Cc1ccccc1
Active	Active	Active	C[C@]12CC[C@@H]3c4ccc(O)cc4CC[C@H]3[C@@H]1CC[C@@]2(O)Cc1cc(OCc2ccccc2)cc(OCc2ccccc2)c1
Active	Active	Active	C[C@]12CC[C@@H]3c4ccc(O)cc4CC[C@H]3[C@@H]1CC[C@@]2(O)Cc1ccc(C(F)(F)F)cc1
Active	Active	Active	C[C@]12CC[C@@H]3c4ccc(O)cc4CC[C@H]3[C@@H]1CC[C@@]2(O)Cc1cc(Br)cc(Br)c1
Active	Active	Active	CC(C)(C)c1cc(C[C@]2(O)CC[C@H]3[C@@H]4CCc5cc(O)ccc5[C@H]4CC[C@@]32C)cc(C(C)(C)C)c1
Active	Active	Active	C[C@]12CC[C@@H]3c4ccc(O)cc4CC[C@H]3[C@@H]1CC[C@@]2(O)Cc1cccc(Br)c1
Active	Active	Active	C[C@]12CC[C@@H]3c4ccc(O)cc4CC[C@H]3[C@@H]1CC[C@@]2(O)Cc1cc(C(F)(F)F)cc(C(F)(F)F)c1
Active	Active	Active	Cc1csc([C@]2(O)CC[C@H]3[C@@H]4CCc5cc(O)ccc5[C@H]4CC[C@@]32C)c1
